# Activity calls are given as the source filed them. The rule behind the calls is not given here.
# Key:
# Mus musculus [1] = assay: Induction of glucosuria in high fat diet induced obese albino C57 mouse at 75 mg/kg, po administered as single administration measured after 24 hrs by glucose excretion assay; assay type: functional, organism-based; design: dose 75 mg/kg
# Outline: (§1)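 DIO mice received one dose, either by oral gavage or as a dietary admixture. Urinary glucose excretion was then followed past 24 h, n = 6.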
# Mus musculus [2] = assay: Induction of glucosuria in high fat diet induced obese albino C57 mouse at 10 to 100 mg/kg, po administered as single administration measured after 17 hrs by glucose excretion assay; assay type: functional, organism-based
# Outline: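 Adult C57 diet-induced obese mice were given one oral gavage dose spanning 10 to 100 mg/kg. Urinary glucose excretion was measured over the first 17 h after dosing, n = 6 per group, with a vehicle-treated group included.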
# Mus musculus [3] = assay: Induction of glucosuria in high fat diet induced obese albino C57 mouse at 30 mg/kg, po administered as single administration measured after 24 hrs by glucose excretion assay; assay type: functional, organism-based; design: dose 30 mg/kg; outline: as §1
# Mus musculus [4] = assay: Induction of glucosuria in high fat diet induced obese albino C57 mouse at 75 mg/kg administered through diet measured after 24 hrs by glucose excretion assay; assay type: functional, organism-based; design: dose 75 mg/kg; outline: as §1
# Mus musculus [5] = assay: Induction of glucosuria in high fat diet induced obese albino C57 mouse at 26 mg/kg administered daily through diet for 4 consecutive days by glucose excretion assay; assay type: functional, organism-based; design: dose 26 mg/kg
# Outline: (§2)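 DIO mice received the compound as a dietary admixture for 4 consecutive days. Average daily intakes were 8, 26, 77 and 259 mg/kg. Urinary glucose excretion was measured each day, n = 6.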
# Mus musculus [6] = assay: Induction of glucosuria in high fat diet induced obese albino C57 mouse at 77 mg/kg administered daily through diet for 4 consecutive days by glucose excretion assay; assay type: functional, organism-based; design: dose 77 mg/kg; outline: as §2
# Mus musculus [7] = assay: Induction of glucosuria in high fat diet induced obese albino C57 mouse at 259 mg/kg administered daily through diet for 4 consecutive days by glucose excretion assay; assay type: functional, organism-based; design: dose 259 mg/kg; outline: as §2
# [8] = biological target: T1, Sodium/glucose cotransporter 2 (Mus musculus, UniProt Q923I7); assay: Inhibition of mouse SGLT2-mediated [14C]alpha-methylglucopyranoside uptake by cell based assay
# T1 sequence (Q923I7 whole entry): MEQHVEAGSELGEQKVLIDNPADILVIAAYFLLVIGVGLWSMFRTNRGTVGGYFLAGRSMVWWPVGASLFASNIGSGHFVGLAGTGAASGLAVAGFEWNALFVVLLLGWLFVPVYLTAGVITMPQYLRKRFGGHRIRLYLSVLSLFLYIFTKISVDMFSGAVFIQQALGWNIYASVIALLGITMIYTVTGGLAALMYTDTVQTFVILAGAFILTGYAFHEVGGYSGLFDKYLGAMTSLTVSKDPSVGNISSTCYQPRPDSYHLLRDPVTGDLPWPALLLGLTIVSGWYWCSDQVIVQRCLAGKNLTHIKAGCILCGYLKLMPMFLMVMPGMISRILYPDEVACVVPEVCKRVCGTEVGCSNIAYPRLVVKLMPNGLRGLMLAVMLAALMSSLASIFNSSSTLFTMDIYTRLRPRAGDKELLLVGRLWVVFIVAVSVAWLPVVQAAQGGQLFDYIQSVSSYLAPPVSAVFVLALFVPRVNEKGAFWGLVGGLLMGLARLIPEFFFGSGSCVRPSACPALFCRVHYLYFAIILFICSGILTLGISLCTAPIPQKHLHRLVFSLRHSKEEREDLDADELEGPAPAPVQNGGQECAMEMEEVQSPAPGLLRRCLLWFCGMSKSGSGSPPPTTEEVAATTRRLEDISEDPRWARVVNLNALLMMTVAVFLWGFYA
# [9] = biological target: T2, Sodium/glucose cotransporter 2 (Homo sapiens, UniProt P31639); assay: Inhibition of human SGLT2 expressed in HEK293 cells assessed as inhibition of [14C]alpha-methylglucopyranoside uptake; assay type: cell-based
# T2 sequence (P31639 whole entry): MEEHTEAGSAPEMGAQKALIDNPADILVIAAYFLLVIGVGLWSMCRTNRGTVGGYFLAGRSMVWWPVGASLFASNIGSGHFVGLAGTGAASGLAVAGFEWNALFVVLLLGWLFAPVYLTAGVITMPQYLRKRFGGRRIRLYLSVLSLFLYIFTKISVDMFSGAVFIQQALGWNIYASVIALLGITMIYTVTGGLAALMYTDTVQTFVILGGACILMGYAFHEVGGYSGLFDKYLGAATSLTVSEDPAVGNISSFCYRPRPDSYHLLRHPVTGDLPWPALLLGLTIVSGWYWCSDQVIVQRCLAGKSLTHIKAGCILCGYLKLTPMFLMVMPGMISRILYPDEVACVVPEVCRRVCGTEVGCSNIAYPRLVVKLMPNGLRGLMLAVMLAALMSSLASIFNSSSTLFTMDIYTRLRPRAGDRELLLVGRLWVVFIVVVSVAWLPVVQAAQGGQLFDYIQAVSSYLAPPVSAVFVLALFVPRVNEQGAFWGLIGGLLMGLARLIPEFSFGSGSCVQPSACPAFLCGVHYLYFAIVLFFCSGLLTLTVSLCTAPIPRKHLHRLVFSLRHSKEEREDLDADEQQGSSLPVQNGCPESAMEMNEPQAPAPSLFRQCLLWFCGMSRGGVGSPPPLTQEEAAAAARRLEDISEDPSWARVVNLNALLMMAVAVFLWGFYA
# Outline: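 Cells stably expressing human SGLT2 were used to measure sodium-coupled uptake of [14C]α-methylglucopyranoside, a metabolically stable SGLT-specific glucose analogue. Uptake was measured across increasing compound concentrations, and IC50 was derived from the inhibition of uptake.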
# Mus musculus [10] = assay: Half life in mouse at 10 mg/kg, po; assay type: ADME, organism-based; design: dose 10 mg/kg, route oral; conditions: in vivo
# Mus musculus [11] = assay: (§3) Tmax in mouse at 10 mg/kg, po; assay type: ADME, organism-based; design: dose 10 mg/kg, route oral; conditions: in vivo
# Mus musculus [12] = assay: (§4) Cmax in mouse at 10 mg/kg, po; assay type: ADME, organism-based; design: dose 10 mg/kg, route oral; conditions: in vivo
# Mus musculus [13] = assay: (§5) AUC(last) in mouse at 10 mg/kg, po; assay type: ADME, organism-based, Plasma; design: time 0 - last, dose 10 mg/kg, route oral; conditions: in vivo
# Mus musculus [14] = assay: (§6) AUC (0 to infinity) in mouse at 10 mg/kg, po; assay type: ADME, organism-based, Plasma; design: time infinity, dose 10 mg/kg, route oral; conditions: in vivo
# Mus musculus [15] = assay: (§7) Apparent volume of distribution with respect to the bioavailability in mouse at 10 mg/kg, po; assay type: ADME, organism-based; conditions: in vivo
# Mus musculus [16] = assay: (§8) Mean resident time in mouse at 10 mg/kg, po; assay type: ADME, organism-based; design: dose 10 mg/kg, route oral; conditions: in vivo
# Mus musculus [17] = assay: Oral bioavailability in mouse at 10 mg/kg; assay type: ADME, organism-based; conditions: in vivo
# Mus musculus [18] = assay: (§9) Half life in mouse at 1 mg/kg, iv; assay type: ADME, organism-based; design: dose 1 mg/kg, route intravenous; conditions: in vivo
# Mus musculus [19] = assay: (§10) Tmax in mouse at 1 mg/kg, iv; assay type: ADME, organism-based; design: dose 1 mg/kg, route intravenous; conditions: in vivo
# Mus musculus [20] = assay: (§11) AUC (0 to infinity) in mouse at 1 mg/kg, iv; assay type: ADME, organism-based, Plasma; design: dose 1 mg/kg, route intravenous, time infinity; conditions: in vivo
# Mus musculus [21] = assay: Apparent volume of distribution with respect to the bioavailability in mouse at 1 mg/kg, iv; assay type: ADME, organism-based; conditions: in vivo
# Mus musculus [22] = assay: (§12) Mean resident time in mouse at 1 mg/kg, iv; assay type: ADME, organism-based; design: dose 1 mg/kg, route intravenous; conditions: in vivo
# Mus musculus [23] = assay: (§13) Volume of distribution at steady state in mouse at 1 mg/kg, iv; assay type: ADME, organism-based; design: dose 1 mg/kg, route intravenous; conditions: in vivo
# [24] = as §3; assay type: ADME, organism-based; design: dose 10 mg/kg, route oral; conditions: in vivo
# [25] = as §4; assay type: ADME, organism-based; design: dose 10 mg/kg, route oral; conditions: in vivo
# [26] = as §5; assay type: ADME, organism-based, Plasma; design: time 0 - last, dose 10 mg/kg, route oral; conditions: plasma
# [27] = as §6; assay type: ADME, organism-based, Plasma; design: time infinity, dose 10 mg/kg, route oral; conditions: plasma
# [28] = as §7; assay type: ADME, organism-based; conditions: in vivo, read-out: Vc/F
# [29] = Apparent oral clearance in mouse at 10 mg/kg, po; assay type: ADME, organism-based; design: dose 10 mg/kg, route oral; conditions: in vivo
# [30] = as §8; assay type: ADME, organism-based; design: dose 10 mg/kg, route oral; conditions: in vivo
# [31] = as §9; assay type: ADME, organism-based; design: dose 1 mg/kg, route intravenous; conditions: in vivo
# [32] = as §10; assay type: ADME, organism-based; design: dose 1 mg/kg, route intravenous; conditions: in vivo
# [33] = as §11; assay type: ADME, organism-based, Plasma; design: dose 1 mg/kg, route intravenous, time infinity; conditions: plasma
# [34] = Clearance in mouse at 1 mg/kg, iv; assay type: ADME, organism-based; design: dose 1 mg/kg, route intravenous; conditions: in vivo
# [35] = as §12; assay type: ADME, organism-based; design: dose 1 mg/kg, route intravenous; conditions: in vivo
# [36] = as §13; assay type: ADME, organism-based; design: dose 1 mg/kg, route intravenous; conditions: in vivo, read-out: Vdss
smiles,measurement,setting,value
CCOc1ccc(Cc2cc([C@@H]3OC(OC)[C@@H](O)[C@H](O)[C@H]3O)ccc2Cl)cc1 (mixture of isomers; 7c) [listing 1 of 2 here],Activity,Mus musculus [1],Active
same,Activity,Mus musculus [2],Dose-dependent effect
same,Activity,Mus musculus [3],Active
same,Activity,Mus musculus [4],Active
same,Activity,Mus musculus [5],Active
same,Activity,Mus musculus [6],Active
same,Activity,Mus musculus [7],Active
CCOc1ccc(Cc2cc([C@@H]3OC(OC)[C@@H](O)[C@H](O)[C@H]3O)ccc2C)cc1 (mixture of isomers),IC50,[8],23 nM
same,IC50,[9],55 nM
CCOc1ccc(Cc2cc([C@@H]3OC(OC)C[C@H](O)[C@H]3O)ccc2Cl)cc1 (mixture of isomers),IC50,[8],14000 nM
same,IC50,[9],> 30000 nM
COC1O[C@@H](c2ccc(Cl)c(Cc3ccc(O)cc3)c2)[C@H](O)[C@@H](O)[C@@H]1O (mixture of isomers),IC50,[8],8 nM
same,IC50,[9],32 nM
CCOc1ccc(Cc2cc([C@@H]3OC(OC)[C@@H](O)[C@H](O)[C@H]3O)ccc2Cl)cc1 (mixture of isomers; 7c) [listing 2 of 2 here],IC50,[8],6.3 nM
same,IC50,[9],14 nM
same,t1/2,Mus musculus [10],6.96 h
same,Tmax,Mus musculus [11],15 min
same,Cmax,Mus musculus [12],6.49 µM
same,AUC,Mus musculus [13],16.191 µM·h
same,AUC,Mus musculus [14],17.458 µM·h
same,Vc/F,Mus musculus [15],14.2 L/kg
same,MRT,Mus musculus [16],8.44 h
same,F,Mus musculus [17],100%
same,t1/2,Mus musculus [18],1.29 h
same,Tmax,Mus musculus [19],15 min
same,AUC,Mus musculus [20],1481 nM·h
same,Vc/F,Mus musculus [21],3.08 L/kg
same,MRT,Mus musculus [22],1.77 h
same,Vdss,Mus musculus [23],2.93 L/kg
CCOc1ccc(Cc2cc([C@@H]3OC(OCCO)[C@@H](O)[C@H](O)[C@H]3O)ccc2Cl)cc1 (mixture of isomers),IC50,[8],23 nM
same,IC50,[9],36 nM
"CCOc1ccc(C(=O)c2cc([C@@H]3OC(OC)[C@@H](O)[C@H](O)[C@H]3O)ccc2Cl)cc1 (single isomer, unassigned)",IC50,[8],57 nM
same,IC50,[9],100 nM
CCOc1ccc(Cc2cc([C@@H]3OC(OCc4ccccc4)[C@@H](O)[C@H](O)[C@H]3O)ccc2Cl)cc1 (mixture of isomers),IC50,[8],330 nM
same,IC50,[9],620 nM
CCOc1ccc(Cc2cc([C@@H]3OC(OC)[C@@H](O)[C@H](O)[C@H]3O)ccc2Cl)cc1 (stereo in doubt; 6a),IC50,[8],7.1 nM
same,IC50,[9],25 nM
CCOc1ccc(Cc2cc([C@@H]3OC(OC)[C@H](F)[C@H](O)[C@H]3O)ccc2Cl)cc1 (mixture of isomers),IC50,[8],220 nM
same,IC50,[9],600 nM
COC1O[C@@H](c2ccc(Cl)c(Cc3ccc(O[C@H]4CCN(C)C4)cc3)c2)[C@H](O)[C@@H](O)[C@@H]1O (mixture of isomers),IC50,[8],92 nM
same,IC50,[9],170 nM
CCOc1ccc(Cc2cc([C@H]3OC(OC)[C@H](O)[C@@H](O)[C@@H]3O)ccc2Cl)cc1 (stereo partly drawn),IC50,[8],9200 nM
same,IC50,[9],> 30000 nM
CCOc1ccc(Cc2cc([C@@H]3OC(OC)[C@@H](O)[C@H](O)[C@H]3O)ccc2Cl)cc1 (mixture of isomers; 7b),IC50,[8],280 nM
same,IC50,[9],4800 nM
CCOc1ccc(Cc2cc([C@@H]3OC(OC)[C@@H](O)[C@H](O)[C@H]3O)ccc2Cl)cc1 (mixture of isomers; 7a),IC50,[8],7.1 nM
same,IC50,[9],25 nM
same,t1/2,Mus musculus [10],2.76 h
same,Tmax,[24],22.8 min
same,Cmax,[25],4.38 µM
same,AUC(0-t),[26],8.19 µM·h
same,AUC(0-inf),[27],11.7 µM·h
same,Vd/F,[28],8.48 L/kg
same,CL/F,[29],35.4 mL/min/kg
same,MRT,[30],4.6 h
same,F,Mus musculus [17],61.2%
same,half-life,[31],64.2 min
same,Tmax,[32],22.8 min
same,AUC(0-inf),[33],1.91 µM·h
same,Vc/F,Mus musculus [21],1.91 L/kg
same,clearance,[34],22.5 mL/min/kg
same,MRT,[35],1.62 h
same,Vd,[36],1.98 L/kg

# — ChEMBL document CHEMBL1156071, “Novel L-xylose derivatives as selective sodium-dependent glucose cotransporter 2 (SGLT2) inhibitors for the treatment of type 2 diabetes” (J Med Chem, 2009)
